Results published in ChEMBL document CHEMBL1135642, “Synthesis and biological evaluation of 7,8,9,10-tetrahydroimidazo[1,2-c]pyrido[3,4-e]pyrimdin-5(6H)-ones as functionally selective ligands of the benzodiazepine receptor site on the GABA(A) receptor” (J Med Chem, 2002).
Values belong to the compound of their own block, whether it stands above or below them.

Key:
[1] = target: GABA-A receptor; anion channel; assay: Binding affinity was determined by displacement of [3H]flumazenil from rat cortex homogenates; format: functional
Method in brief: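 Displacement of [3H]flumazenil from rat cortex homogenates. Values are averages (±SD); some analogues were run once as a single set of triplicates. NA means an IC50 was not achieved at the highest dose tested.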

[2] = target: T1, Gamma-aminobutyric acid receptor subunit alpha-1 (Homo sapiens) (UniProt P14867); assay: Maximum percent potentiation against gamma-aminobutyric acid (GABA) A receptor, alpha 1; settings: Xenopus laevis
T1 sequence (whole entry): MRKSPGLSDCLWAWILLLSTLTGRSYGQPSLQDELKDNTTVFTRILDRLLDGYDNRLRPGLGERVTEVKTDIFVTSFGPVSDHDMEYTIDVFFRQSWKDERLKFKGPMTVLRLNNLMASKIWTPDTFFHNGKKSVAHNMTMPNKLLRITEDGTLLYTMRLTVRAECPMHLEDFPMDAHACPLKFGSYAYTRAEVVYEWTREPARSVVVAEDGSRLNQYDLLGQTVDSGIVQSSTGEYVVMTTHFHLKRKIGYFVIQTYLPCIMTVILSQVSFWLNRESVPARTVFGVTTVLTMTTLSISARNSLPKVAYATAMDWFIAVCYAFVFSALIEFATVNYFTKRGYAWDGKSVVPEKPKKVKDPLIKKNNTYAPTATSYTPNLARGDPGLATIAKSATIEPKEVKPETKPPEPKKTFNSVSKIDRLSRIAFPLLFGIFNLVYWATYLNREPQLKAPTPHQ
Method in brief: (§1)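 Xenopus laevis oocytes were injected with human cRNA for the α, β and γ subunits needed to express each receptor subtype (α1, α2, α3 or α5). Electrophysiological recording was used to read potentiation, and the effective concentration and maximal percent potentiation were derived from it.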

[3] = target: T2, Gamma-aminobutyric acid receptor subunit alpha-3 (Homo sapiens) (UniProt P34903); assay: Maximum percent potentiation against gamma-aminobutyric acid (GABA) A receptor, alpha 3; settings: Xenopus laevis; method in brief: as §1
T2 sequence (whole entry): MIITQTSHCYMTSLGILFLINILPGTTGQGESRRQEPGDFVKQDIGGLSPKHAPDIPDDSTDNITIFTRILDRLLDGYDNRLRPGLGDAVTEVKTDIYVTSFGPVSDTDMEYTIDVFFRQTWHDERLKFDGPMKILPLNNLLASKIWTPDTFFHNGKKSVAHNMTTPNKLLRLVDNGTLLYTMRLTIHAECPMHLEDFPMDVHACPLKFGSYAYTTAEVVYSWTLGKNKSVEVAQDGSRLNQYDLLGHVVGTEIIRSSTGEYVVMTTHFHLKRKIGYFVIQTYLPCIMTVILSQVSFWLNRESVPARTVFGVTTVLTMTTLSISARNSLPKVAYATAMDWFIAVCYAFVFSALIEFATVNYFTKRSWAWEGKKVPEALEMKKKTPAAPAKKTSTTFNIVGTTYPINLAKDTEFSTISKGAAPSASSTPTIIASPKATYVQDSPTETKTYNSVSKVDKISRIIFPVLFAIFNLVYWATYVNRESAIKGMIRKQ

[4] = target: T3, Gamma-aminobutyric acid receptor subunit alpha-2 (Homo sapiens) (UniProt P47869); assay: Maximum percent potentiation against gamma-aminobutyric acid (GABA) A receptor, alpha 2; settings: Xenopus laevis; method in brief: as §1
T3 sequence (whole entry): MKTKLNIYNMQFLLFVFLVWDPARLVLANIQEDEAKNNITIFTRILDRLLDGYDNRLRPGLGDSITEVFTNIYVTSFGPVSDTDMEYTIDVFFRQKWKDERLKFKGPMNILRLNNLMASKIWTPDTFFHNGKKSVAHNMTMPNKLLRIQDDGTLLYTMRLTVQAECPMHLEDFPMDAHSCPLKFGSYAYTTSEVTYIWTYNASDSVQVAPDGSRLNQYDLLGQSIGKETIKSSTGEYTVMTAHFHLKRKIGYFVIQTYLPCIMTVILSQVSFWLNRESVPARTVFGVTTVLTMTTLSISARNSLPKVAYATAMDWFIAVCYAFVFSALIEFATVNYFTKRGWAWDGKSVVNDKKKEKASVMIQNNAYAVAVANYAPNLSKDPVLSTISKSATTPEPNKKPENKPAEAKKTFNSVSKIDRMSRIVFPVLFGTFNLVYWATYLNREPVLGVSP

[5] = target: T4, Gamma-aminobutyric acid receptor subunit alpha-5 (Homo sapiens) (UniProt P31644); assay: Maximum percent potentiation against gamma-aminobutyric acid (GABA) A receptor, alpha 5; settings: Xenopus laevis; method in brief: as §1
T4 sequence (whole entry): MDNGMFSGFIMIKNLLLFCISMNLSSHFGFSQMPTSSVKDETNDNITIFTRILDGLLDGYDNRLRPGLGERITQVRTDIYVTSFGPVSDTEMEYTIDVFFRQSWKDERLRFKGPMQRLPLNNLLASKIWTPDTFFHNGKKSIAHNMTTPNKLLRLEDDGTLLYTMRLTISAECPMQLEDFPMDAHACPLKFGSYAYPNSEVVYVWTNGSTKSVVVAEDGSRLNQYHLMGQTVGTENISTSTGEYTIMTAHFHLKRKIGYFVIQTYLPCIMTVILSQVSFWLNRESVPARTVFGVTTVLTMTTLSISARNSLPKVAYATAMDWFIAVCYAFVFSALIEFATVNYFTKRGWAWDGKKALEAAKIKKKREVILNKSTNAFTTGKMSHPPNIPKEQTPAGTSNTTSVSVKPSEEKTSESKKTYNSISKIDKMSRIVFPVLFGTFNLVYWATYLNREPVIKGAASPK

[6] = target: T5, Gamma-aminobutyric acid receptor subunit alpha-3 (Homo sapiens, UniProt P34903); assay: Effective concentration against gamma-aminobutyric acid (GABA) A receptor, alpha 3; parameters: species or system Xenopus laevis; method in brief: as §1
T5 sequence (P34903 whole entry): T2 sequence (whole entry)

[7] = target: T6, Gamma-aminobutyric acid receptor subunit alpha-1 (Homo sapiens, UniProt P14867); assay: Effective concentration against gamma-aminobutyric acid (GABA) A receptor, alpha 1; parameters: species or system Xenopus laevis; method in brief: as §1
T6 sequence (P14867 whole entry): T1 sequence (whole entry)

[8] = target: T7, Gamma-aminobutyric acid receptor subunit alpha-2 (Homo sapiens, UniProt P47869); assay: Effective concentration against gamma-aminobutyric acid (GABA) A receptor, alpha 2; parameters: species or system Xenopus laevis; method in brief: as §1
T7 sequence (P47869 whole entry): T3 sequence (whole entry)

[9] = target: T8, Gamma-aminobutyric acid receptor subunit alpha-5 (Homo sapiens, UniProt P31644); assay: Effective concentration against Gamma-aminobutyric acid A receptor, alpha 5; parameters: species or system Xenopus laevis; method in brief: as §1
T8 sequence (P31644 whole entry): T4 sequence (whole entry)

Activity [2]: 114%
Activity [3]: 115%
Activity [4]: 71%
Activity [5]: 101%
Compound: Oc1nc2c(c3nc(-c4ccccc4F)cn13)CN(CC1CCCCC1)CC2

Ki [1]: 56 nM
Activity [2]: 0%
Activity [3]: 14%
EC50 [6]: 935 nM
Activity [4]: 0%
Activity [5]: 0%
Compound: CCN1CCc2nc(O)n3cc(-c4ccccc4F)nc3c2C1

EC50 [7]: 118 nM
Ki [1]: 10.1 nM
EC50 [8]: 459 nM
EC50 [9]: 439 nM
EC50 [6]: 425 nM
Compound: O=c1[nH]c2c(c3nc(-c4ccccc4F)cn13)CN(Cc1cnc[nH]1)CC2

Ki [1]: 72 nM
Compound: Oc1nc2c(c3nc(-c4cc(F)cc(F)c4)cn13)CN(Cc1ccccc1)CC2

EC50 [7]: 18 nM
Ki [1]: 1.3 nM
EC50 [8]: 20 nM
EC50 [9]: 74 nM
EC50 [6]: 20 nM
Compound: O=c1[nH]c2c(c3nc(-c4ccccc4F)cn13)CN(Cc1ccccc1)CC2

Ki [1]: 83 nM
Compound: O=C(c1ccccc1)N1CCc2nc(O)n3cc(-c4ccccc4F)nc3c2C1

Ki [1]: 797 nM
Compound: COc1ccccc1-c1cn2c(O)nc3c(c2n1)CN(Cc1ccccc1)CC3

Activity [2]: 123%
Activity [4]: 115%
Compound: COc1cccc(-c2cn3c(O)nc4c(c3n2)CN(Cc2ccccc2)CC4)c1

Ki [1]: 14.9 nM
Compound: CC(c1ccc(F)cc1)N1CCc2nc(O)n3cc(-c4ccccc4F)nc3c2C1 (stereo unspecified)

Ki [1]: 71 nM
Compound: Oc1nc2c(c3nc(-c4cccc(Cl)c4)cn13)CN(Cc1ccccc1)CC2

Activity [2]: 67%
Activity [4]: 179%
Compound: Oc1nc2c(c3nc(-c4ccccc4)cn13)CN(Cc1ccccc1)CC2

EC50 [7]: 36 nM
Activity [2]: 59%
EC50 [8]: 188 nM
Activity [4]: 82%
Compound: Oc1nc2c(c3nc(-c4cc(F)ccc4F)cn13)CN(Cc1ccccc1)CC2

Activity [2]: 63%
Activity [3]: 95%
Activity [4]: 184%
Activity [5]: 30%
Compound: Oc1nc2c(c3nc(-c4ccc(F)cc4F)cn13)CN(Cc1ccccc1)CC2

Activity [2]: 5%
Activity [3]: 0%
Activity [4]: 8%
Activity [5]: 3%
Compound: O=C(OCc1ccccc1)N1CCc2nc(O)n3cc(-c4ccccc4F)nc3c2C1

Ki [1]: 45 nM
Compound: COc1ccc(-c2cn3c(O)nc4c(c3n2)CN(C)CC4)c(F)c1

Ki [1]: 147 nM
Compound: Oc1nc2c(c3nc(-c4ccccc4F)cn13)CN(CCCc1ccccc1)CC2

Activity [2]: 40%
Activity [3]: 49%
Activity [4]: 58%
Activity [5]: 44%
Compound: Oc1nc2c(c3nc(-c4ccccc4F)cn13)CN(Cc1c[nH]cn1)CC2

Ki [1]: 123 nM
Compound: O=C(c1ccncc1)N1CCc2nc(O)n3cc(-c4ccccc4F)nc3c2C1

EC50 [7]: 17 nM
EC50 [8]: 184 nM
Compound: O=c1[nH]c2c(c3nc(-c4ccccc4)cn13)CN(Cc1ccccc1)CC2

Ki [1]: 64 nM
Compound: CCOC(=O)N1CCc2nc(O)n3cc(-c4ccccc4F)nc3c2C1

Activity [2]: 0%
Activity [4]: 0%
Compound: CN1CCc2nc(O)n3cc(-c4ccccc4F)nc3c2C1

The remaining lines, values behind:

Compound: O=C(c1cccnc1)N1CCc2nc(O)n3cc(-c4ccccc4F)nc3c2C1
Ki [1]: 92 nM

Compound: CCCCOC(=O)N1CCc2nc(O)n3cc(-c4ccccc4F)nc3c2C1
Ki [1]: 230 nM

Compound: CC(C)N1CCc2nc(O)n3cc(-c4ccccc4F)nc3c2C1
Ki [1]: 51 nM

Compound: CCC(=O)N1CCc2nc(O)n3cc(-c4ccccc4F)nc3c2C1
EC50 [7]: 95 nM
Ki [1]: 216 nM
Activity [2]: 12%
EC50 [8]: 110 nM
Activity [3]: 9%
EC50 [6]: 116 nM
Activity [4]: 22%
Activity [5]: 0%

Compound: O=C(c1ccccc1)N1CCc2nc(O)n3cc(-c4ccccc4)nc3c2C1
Ki [1]: 301 nM

Compound: COc1ccc(-c2cn3c(O)nc4c(c3n2)CN(Cc2ccccc2)CC4)c(F)c1
Ki [1]: 0.6 nM

Compound: CC(c1cccc(F)c1)N1CCc2nc(O)n3cc(-c4ccccc4F)nc3c2C1 (stereo unspecified)
Ki [1]: 8.3 nM

Compound: O=c1[nH]c2c(c3nc(-c4ccccc4F)cn13)CN(Cc1cccnc1)CC2
EC50 [7]: 56 nM
Ki [1]: 1.4 nM
EC50 [8]: 101 nM
EC50 [6]: 23 nM

Compound: COc1cccc(-c2cn3c(=O)[nH]c4c(c3n2)CN(Cc2ccccc2)CC4)c1
EC50 [7]: 81 nM
Ki [1]: 2.3 nM
EC50 [8]: 268 nM

Compound: C=CCN1CCc2nc(O)n3cc(-c4ccccc4F)nc3c2C1
Activity [2]: 5%
Activity [3]: 20%
Activity [4]: 18%
Activity [5]: 0%

Compound: Oc1nc2c(c3nc(-c4ccccc4F)cn13)CN(Cc1ccccc1)CC2
Activity [2]: 56%
Activity [3]: 120%
Activity [4]: 76%
Activity [5]: 31%

Compound: O=C(Cc1ccccc1)N1CCc2nc(O)n3cc(-c4ccccc4F)nc3c2C1
Ki [1]: 388 nM

Compound: CCCC(=O)N1CCc2nc(O)n3cc(-c4ccccc4F)nc3c2C1
Ki [1]: 261 nM

Compound: O=C(OCc1ccccc1)N1CCc2[nH]c(=O)n3cc(-c4ccccc4F)nc3c2C1
EC50 [7]: < 100 nM
Ki [1]: 39 nM
EC50 [8]: < 100 nM
EC50 [9]: 1000 nM

Compound: O=c1[nH]c2c(c3nc(-c4cccc(F)c4)cn13)CN(Cc1ccccc1)CC2
EC50 [7]: 120 nM
Ki [1]: 11.3 nM
EC50 [8]: 154 nM

Compound: C[C@@H](c1ccccc1)N1CCc2nc(O)n3cc(-c4ccccc4F)nc3c2C1
Ki [1]: 6.5 nM

Compound: O=C(c1ccccn1)N1CCc2nc(O)n3cc(-c4ccccc4F)nc3c2C1
Ki [1]: 73 nM

Compound: CC(c1ccccc1)N1CCc2nc(O)n3cc(-c4ccccc4F)nc3c2C1 (stereo unspecified)
Ki [1]: 2.9 nM

Compound: CC(=O)N1CCc2nc(O)n3cc(-c4ccccc4F)nc3c2C1
Ki [1]: 41 nM
Activity [2]: 0%
Activity [3]: 11%
EC50 [6]: 71 nM
Activity [4]: 0%
Activity [5]: 0%

Compound: Oc1nc2c(c3nc(-c4ccccc4F)cn13)CN(c1ncccn1)CC2
Ki [1]: 133 nM
Activity [2]: 0%
EC50 [8]: 84 nM
Activity [3]: 35%
EC50 [6]: 117 nM
Activity [4]: 44%
Activity [5]: 0%

Compound: Oc1nc2c(c3nc(-c4ccccc4F)cn13)CN(CCc1ccccc1)CC2
Ki [1]: 83 nM

Compound: Oc1nc2c(c3nc(-c4ccc(Cl)cc4)cn13)CN(Cc1ccccc1)CC2
Ki [1]: 121 nM

Compound: COc1ccc(-c2cn3c(O)nc4c(c3n2)CN(C)CC4)cc1
Ki [1]: 240 nM

Compound: COc1ccc(-c2cn3c(=O)[nH]c4c(c3n2)CN(Cc2ccccc2)CC4)cc1
EC50 [7]: 28 nM
Ki [1]: 2.6 nM
EC50 [8]: 143 nM

Compound: C=CCN1CCc2[nH]c(=O)n3cc(-c4ccccc4F)nc3c2C1
EC50 [7]: 170 nM
Ki [1]: 26 nM
EC50 [8]: 284 nM
EC50 [6]: 344 nM

Compound: O=c1[nH]c2c(c3nc(-c4ccc(F)cc4)cn13)CN(Cc1ccccc1)CC2
EC50 [7]: 136 nM
Ki [1]: 21 nM
EC50 [8]: 245 nM

Compound: CC(c1ccccc1F)N1CCc2nc(O)n3cc(-c4ccccc4F)nc3c2C1 (stereo unspecified)
Ki [1]: 1.7 nM
